Measurements from ChEMBL document CHEMBL1137710, “Synthesis and in vitro antitumor activity of new quinoxaline derivatives” (2009).

How the values were obtained:
Assay type in all cases: functional
[1] = system: NCI-H522; test: Growth inhibition of human NCI-H522 cells after 48 hrs by sulforhodamine B assay; conditions: NCI-H522, 48 h; for TGI: read-out: pTGI (converted)
How it was run: (§1)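 NCI 60-human-tumor-cell-line panel, with compounds tested over a 5-log dose range. Values are taken from dose-response curves as log10 molar concentrations: GI50 is 50% net growth inhibition, TGI is total growth inhibition, and LC50 is 50% net cell death.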

[2] = system: OVCAR-4; test: Growth inhibition of human OVCAR4 cells after 48 hrs by sulforhodamine B assay; conditions: OVCAR-4, 48 h; for CC50: read-out: pLC50 (the source's name) (converted); for TGI: read-out: pTGI (converted); how it was run: as §1
[3] = system: SK-MEL-5; test: Growth inhibition of human SK-MEL-5 cells after 48 hrs by sulforhodamine B assay; conditions: SK-MEL-5, 48 h; for CC50: read-out: pLC50 (the source's name) (converted); for TGI: read-out: pTGI (converted); how it was run: as §1
[4] = system: UO-31; test: Growth inhibition of human UO31 cells after 48 hrs by sulforhodamine B assay; conditions: UO-31, 48 h; for CC50: read-out: pLC50 (the source's name) (converted); for TGI: read-out: pTGI (converted)
How it was run: (§2)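 Run in the NCI 60-human-tumour-cell-line panel, tested over a 5-log dose range. Dose–response curves gave three values per cell line, each as a log10 molar concentration: GI50 (50% inhibition of net cell growth), TGI (total inhibition of net growth) and LC50 (50% net cell death). The mean graph midpoint is the arithmetic mean over all lines, with insensitive lines entered at the highest concentration tested.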

[5] = system: SN12C; test: Growth inhibition of human SN12C cells after 48 hrs by sulforhodamine B assay; conditions: for CC50: read-out: pLC50 (the source's name) (converted); for TGI: read-out: pTGI (converted); how it was run: as §2
[6] = system: ACHN; test: Growth inhibition of human ACHN cells after 48 hrs by sulforhodamine B assay; conditions: for CC50: read-out: pLC50 (the source's name) (converted); for TGI: read-out: pTGI (converted)
[7] = system: OVCAR-3; test: Growth inhibition of human OVCAR-3 cells after 48 hrs by sulforhodamine B assay; conditions: OVCAR-3, 48 h; for CC50: read-out: pLC50 (the source's name) (converted); for TGI: read-out: pTGI (converted); how it was run: as §1
[8] = system: IGROV-1; test: Growth inhibition of human IGROV1 cells after 48 hrs by sulforhodamine B assay; conditions: IGROV-1, 48 h; for CC50: read-out: pLC50 (the source's name) (converted); for TGI: read-out: pTGI (converted); how it was run: as §1
[9] = system: SK-MEL-28; test: Growth inhibition of human SK-MEL-28 cells after 48 hrs by sulforhodamine B assay; conditions: SK-MEL-28, 48 h; for CC50: read-out: pLC50 (the source's name) (converted); for TGI: read-out: pTGI (converted); how it was run: as §1
[10] = system: K562; test: Growth inhibition of human K562 cells after 48 hrs by sulforhodamine B assay; conditions: K562, 48 h; for TGI: read-out: pTGI (converted); how it was run: as §1
[11] = system: SF-539; test: Growth inhibition of human SF539 cells after 48 hrs by sulforhodamine B assay; conditions: SF-539, 48 h; for TGI: read-out: pTGI (converted); how it was run: as §1
[12] = system: NCI-H226; test: Growth inhibition of human NCI-H226 cells after 48 hrs by sulforhodamine B assay; conditions: NCI-H226, 48 h; for TGI: read-out: pTGI (converted); how it was run: as §1
[13] = system: HL-60(TB); test: Growth inhibition of human HL-60(TB) cells after 48 hrs by sulforhodamine B assay; conditions: HL-60, 48 h; for TGI: read-out: pTGI (converted)
How it was run: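 Tested only on compounds active in a three-line prescreen, in the NCI 60-human-tumour-cell-line panel over a 5-log dose range. Values come from dose–response curves as log10 molar GI50, the concentration inhibiting 50% net cell growth. Log10 TGI (total growth inhibition) and log10 LC50 (50% net cell death) were derived too. Mean graph midpoints include insensitive lines at the highest concentration tested.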

[14] = system: NCI-H322M; test: Growth inhibition of human NCI-H322M cells after 48 hrs by sulforhodamine B assay; conditions: for TGI: read-out: pTGI (converted); how it was run: as §1
[15] = system: HT-29; test: Growth inhibition of human HT-29 cells after 48 hrs by sulforhodamine B assay; conditions: HT-29, 48 h; for TGI: read-out: pTGI (converted); how it was run: as §1
[16] = system: MCF7; test: Growth inhibition of human MCF7 cells after 48 hrs by sulforhodamine B assay; conditions: MCF7, 48 h; for CC50: read-out: pLC50 (the source's name) (converted); for TGI: read-out: pTGI (converted); how it was run: as §1
[17] = system: HCT-15; test: Growth inhibition of human HCT15 cells after 48 hrs by sulforhodamine B assay; conditions: HCT-15, 48 h; for TGI: read-out: pTGI (converted); how it was run: as §1
[18] = system: HOP-62; test: Growth inhibition of human HOP62 cells after 48 hrs by sulforhodamine B assay; conditions: HOP-62, 48 h; for TGI: read-out: pTGI (converted); how it was run: as §1
[19] = system: UACC-62; test: Growth inhibition of human UACC62 cells after 48 hrs by sulforhodamine B assay; conditions: UACC-62, 48 h; for CC50: read-out: pLC50 (the source's name) (converted); for TGI: read-out: pTGI (converted); how it was run: as §2
[20] = system: A498; test: Growth inhibition of human A498 cells after 48 hrs by sulforhodamine B assay; conditions: A498, 48 h; for CC50: read-out: pLC50 (the source's name) (converted); for TGI: read-out: pTGI (converted); how it was run: as §1
[21] = system: SF-268; test: Growth inhibition of human SF268 cells after 48 hrs by sulforhodamine B assay; conditions: SF-268, 48 h; for TGI: read-out: pTGI (converted); how it was run: as §1
[22] = system: MOLT-4; test: Growth inhibition of human MOLT4 cells after 48 hrs by sulforhodamine B assay; conditions: MOLT-4, 48 h; for TGI: read-out: pTGI (converted); how it was run: as §1
[23] = system: SK-MEL-2; test: Growth inhibition of human SK-MEL-2 cells after 48 hrs by sulforhodamine B assay; conditions: SK-MEL-2, 48 h; for CC50: read-out: pLC50 (the source's name) (converted); for TGI: read-out: pTGI (converted); how it was run: as §1
[24] = system: UACC-257; test: Growth inhibition of human UACC257 cells after 48 hrs by sulforhodamine B assay; conditions: UACC-257, 48 h; for CC50: read-out: pLC50 (the source's name) (converted); for TGI: read-out: pTGI (converted); how it was run: as §2
[25] = system: HOP-92; test: Growth inhibition of human HOP92 cells after 48 hrs by sulforhodamine B assay; conditions: HOP-92, 48 h; for TGI: read-out: pTGI (converted); how it was run: as §1
[26] = system: NCI-H460; test: Anticancer activity against human NCI-H460 cells assessed as cell growth at 100 uM after 48 hrs by sulforhodamine B assay; conditions: NCI-H460, 48 h, read-out: Activity

## Nc1cc(N)c2nc(-c3ccccc3)c(Sc3ccc(F)cc3)nc2c1
[1]
  GI50: > 100 µM
  LC50: > 100 µM
  TGI: > 100 µM
[2]
  GI50: 22.9 µM
  CC50: > 100 µM
  TGI: 56.2 µM
[3]
  GI50: 15.5 µM
  CC50: 70.8 µM
  TGI: 33.1 µM
[4]
  GI50: > 100 µM
  CC50: > 100 µM
  TGI: > 100 µM
[5]
  GI50: > 100 µM
  CC50: > 100 µM
  TGI: > 100 µM
[6]
  GI50: > 100 µM
  CC50: > 100 µM
  TGI: > 100 µM
[7]
  GI50: 16.2 µM
  CC50: 69.2 µM
  TGI: 33.9 µM
[8]
  GI50: 25.1 µM
  CC50: > 100 µM
  TGI: > 100 µM
[9]
  GI50: 23.4 µM
  CC50: > 100 µM
  TGI: 53.7 µM
[10]
  GI50: 39.8 µM
  LC50: > 100 µM
  TGI: 38.9 µM
[11]
  GI50: 21.4 µM
  LC50: 75.9 µM
  TGI: 39.8 µM
[12]
  GI50: 19.1 µM
  LC50: > 100 µM
  TGI: 46.8 µM
[13]
  GI50: 38.9 µM
  LC50: > 100 µM
  TGI: > 100 µM
[14]
  GI50: 20.4 µM
  LC50: 70.8 µM
  TGI: 38 µM
[15]
  GI50: 17.8 µM
  LC50: > 100 µM
  TGI: 45.7 µM
[16]
  GI50: 20 µM
  CC50: > 100 µM
  TGI: 63.1 µM
[17]
  GI50: 13.5 µM
  LC50: 56.2 µM
  TGI: 27.5 µM
[18]
  GI50: 16.6 µM
  LC50: 70.8 µM
  TGI: 34.7 µM
[19]
  GI50: 16.6 µM
  CC50: 60.3 µM
  TGI: 31.6 µM
[20]
  GI50: > 100 µM
  CC50: > 100 µM
  TGI: > 100 µM
[21]
  GI50: 17.8 µM
  LC50: 85.1 µM
  TGI: 38.9 µM
[22]
  GI50: > 100 µM
  LC50: > 100 µM
  TGI: > 100 µM
[23]
  GI50: 38 µM
  CC50: > 100 µM
  TGI: > 100 µM
[24]
  GI50: 16.6 µM
  CC50: 60.3 µM
  TGI: 31.6 µM
[25]
  GI50: 22.9 µM
  LC50 (50% net cell death): > 100 µM
  TGI: 55 µM
[26]
  growth at 100 µM: 0%

## Nc1cc(N)c2nc(-c3ccccc3)c(NCc3ccc(F)cc3)nc2c1
[1]
  GI50: > 100 µM
  LC50: > 100 µM
  TGI: > 100 µM
[2]
  GI50: 1.7 µM
  CC50: 60.3 µM
  TGI: 8.13 µM
[3]
  GI50: 1.86 µM
  CC50: 6.92 µM
  TGI: 3.63 µM
[4]
  GI50: 3.8 µM
  CC50: > 100 µM
  TGI: > 100 µM
[5]
  GI50: 7.59 µM
  CC50: 64.6 µM
  TGI: 23.4 µM
[6]
  GI50: 1.7 µM
  CC50: 5.62 µM
  TGI: 3.09 µM
[7]
  GI50: 2.4 µM
  CC50: > 100 µM
  TGI: 6.46 µM
[8]
  GI50: 3.09 µM
  CC50: > 100 µM
  TGI: > 100 µM
[9]
  GI50: 1.91 µM
  CC50: 7.41 µM
  TGI: 3.8 µM
[10]
  GI50: 4.37 µM
  LC50: > 100 µM
  TGI: > 100 µM
[11]
  GI50: 1.82 µM
  LC50: 6.92 µM
  TGI: 3.55 µM
[12]
  GI50: 22.4 µM
  LC50: > 100 µM
  TGI: 47.9 µM
[13]
  GI50: 3.89 µM
  LC50: > 100 µM
  TGI: > 100 µM
[14]
  GI50: 3.47 µM
  LC50: 40.7 µM
  TGI: 11.5 µM
[15]
  GI50: 3.16 µM
  LC50: > 100 µM
  TGI: 12.6 µM
[16]
  GI50: 3.02 µM
  CC50: > 100 µM
  TGI: > 100 µM
[17]
  GI50: 3.31 µM
  LC50: > 100 µM
  TGI: 19.1 µM
[18]
  GI50: 38.9 µM
  LC50: > 100 µM
  TGI: > 100 µM
[19]
  GI50: 15.5 µM
  CC50: 56.2 µM
  TGI: 29.5 µM
[20]
  GI50: 17 µM
  CC50: 57.5 µM
  TGI: 30.9 µM
[21]
  GI50: 2.82 µM
  LC50: 40.7 µM
  TGI: 7.59 µM
[22]
  GI50: > 100 µM
  LC50: > 100 µM
  TGI: > 100 µM
[23]
  GI50: 5.25 µM
  CC50: > 100 µM
  TGI: > 100 µM
[24]
  GI50: 2.04 µM
  CC50: 8.91 µM
  TGI: 4.27 µM
[25]
  GI50: 3.31 µM
  LC50 (50% net cell death): > 100 µM
  TGI: 6.92 µM
[26]
  growth at 100 µM: 1%
